This note sets out measurements from ChEMBL document CHEMBL1770114, “Triamino pyrimidines and pyridines as histamine H(4) receptor modulators” (Bioorg Med Chem Lett, 2011).

Test [1] addresses T1, Histamine H4 receptor (Homo sapiens, UniProt Q9H3N8). The experiment in a line: Displacement of [3H]histamine from human histamine H4 receptor.
Test [2] has as its target T1, Histamine H4 receptor. The experiment in a line: Antagonist activity at human histamine H4 receptor expressed in human SK-N-MC cells assessed as inhibition of forskolin-stimulated cAMP accumulation after 6 hrs. The class given is functional, cell-based. The conditions noted are these: read-out: pA2 (converted). Summed up: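 pA2 format on SK-N-MC cells carrying a CRE-controlled β-galactosidase reporter. Cells were preincubated with compound for 10 min, then with histamine agonist for 10 min, then forskolin was added, followed by 6 h at 37 °C. Lysis used phosphate/Mg/Mn buffer at pH 8 with Triton X-100 and β-mercaptoethanol. Chlorophenol red β-D-galactopyranoside turnover was read at 570 nm.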
A general note: cAMP levels reflect the balance of adenylyl cyclase and phosphodiesterase activity.

Test [3] addresses T1, Histamine H4 receptor. Kind of test: Agonist activity at human histamine H4 receptor expressed in human SK-N-MC cells assessed as effect on forskolin-induced cAMP accumulation after 6 hrs. In kind it is functional, cell-based. Summed up: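 SK-N-MC cells with CRE-driven β-galactosidase reporter. Compound added to medium for 10 min at room temperature, then forskolin (5 µM final), 6 h at 37 °C. Chlorophenol red β-D-galactopyranoside substrate read at A570. α set against histamine (full agonist) = 1.0.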

Test [4] addresses T1, Histamine H4 receptor. The experiment in a line: Agonist activity at human histamine H4 receptor expressed in human SK-N-MC cells assessed as effect on forskolin-induced cAMP accumulation after 6 hrs relative to histamine. In kind it is functional, cell-based. In a few lines:
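SK-N-MC cells expressing human H4 receptor with a cAMP-responsive-element β-galactosidase reporter. Compound incubated 10 min at room temperature, then forskolin (5 µM final), then 6 h at 37 °C. Cells frozen overnight at -40 °C, lysed in phosphate buffer pH 8, chlorophenolred β-D-galactopyranoside substrate added, absorbance read at 570 nm. α calculated relative to histamine (full agonist) set as 1.0.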

T1 sequence (Q9H3N8 whole entry): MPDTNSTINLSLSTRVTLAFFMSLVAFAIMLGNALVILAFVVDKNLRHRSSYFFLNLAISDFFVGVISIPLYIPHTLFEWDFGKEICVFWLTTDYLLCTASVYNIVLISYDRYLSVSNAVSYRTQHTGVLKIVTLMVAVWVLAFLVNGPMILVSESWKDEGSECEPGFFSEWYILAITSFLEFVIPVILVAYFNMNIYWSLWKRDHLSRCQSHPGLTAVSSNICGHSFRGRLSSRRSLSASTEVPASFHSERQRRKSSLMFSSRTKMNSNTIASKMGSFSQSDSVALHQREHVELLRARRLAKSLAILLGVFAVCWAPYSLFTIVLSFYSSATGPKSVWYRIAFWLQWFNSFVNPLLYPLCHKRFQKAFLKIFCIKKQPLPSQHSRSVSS

On to `CN[C@@H]1CCN(c2cc(N)nc(NC(C)C)c2)C1`, for which the inhibitory constant (Ki) at Histamine H4 receptor [1] worked out at 3 nM. In addition, the Kb at Histamine H4 receptor [2] is 1.58 nM. The EC50 at Histamine H4 receptor [3] was above 10000 nM.

For the compound `Nc1nc(N2CCCC2)cc(N2CCNCC2)n1`, the inhibitory constant (Ki) at Histamine H4 receptor [1] was 8 nM. Moreover, at Histamine H4 receptor [3], the concentration giving a half-maximal response (EC50) was above 10000 nM.

In turn, `CN[C@@H]1CCN(c2cc(N)nc(NC(C)C)n2)C1` gave a Ki on Histamine H4 receptor [1] of 6 nM. The Kb on Histamine H4 receptor [2] was 12.6 nM. The half-maximal effective concentration (EC50) on Histamine H4 receptor [3] is above 10000 nM. With `CN[C@@H]1CCN(c2cc(N)nc(NC3CCCC3)n2)C1`, affinity at Histamine H4 receptor [1] was put at a Ki of 6 nM. Moreover, the Kb on Histamine H4 receptor [2] is 12.6 nM. The EC50 at Histamine H4 receptor [3] was above 10000 nM. On Histamine H4 receptor [1], `CN[C@@H]1CCN(c2cc(N)nc(N3CCCC3)c2)C1` gave a Ki of 77 nM. In addition, the Kb on Histamine H4 receptor [2] is 15.8 nM. In addition, the EC50 on Histamine H4 receptor [3] is above 10000 nM. Regarding `CC(C)CNc1cc(N2CCN(C)CC2)nc(N)n1`, affinity at Histamine H4 receptor [1] was put at a Ki of 2 nM. For the same compound, the Kb on Histamine H4 receptor [2] was 1.26 nM. Further, the EC50 at Histamine H4 receptor [3] is above 10000 nM. Compound `CN[C@@H]1CCN(c2cc(NCCO)nc(N)n2)C1` returned an inhibition constant Ki on Histamine H4 receptor [1] of 44 nM.

At Histamine H4 receptor [1], `CN[C@@H]1CCN(c2cc(N)nc(NCCO)n2)C1` gave an inhibitory constant (Ki) of 255 nM.

For `CN[C@@H]1CCN(c2cc(N(C)C(C)C)nc(N)n2)C1`, at Histamine H4 receptor [1], the inhibitory constant (Ki) is 51 nM. Consider `Nc1nc(N2CCCC2)cc(N2CC3CCCNC3C2)n1` (racemic), for which, at Histamine H4 receptor [1], the inhibition constant (Ki) came to 40 nM. For the compound `CN[C@@H]1CCN(c2cc(N)nc(NCC(C)(C)C)c2)C1`, at Histamine H4 receptor [1], the inhibition constant (Ki) worked out at 0.04 nM. In the case of `CN1CCN(c2cc(NC3CCCC3)nc(N)n2)CC1`, the affinity on Histamine H4 receptor [1], expressed as Ki, was 1 nM. Moreover, the Alpha max at Histamine H4 receptor [4] was 0.46. Moreover, the half-maximal effective concentration (EC50) at Histamine H4 receptor [3] came to 101 nM.

In turn, `CN[C@@H]1CCN(c2cc(NC(C)C)nc(N)n2)C1` gave a Ki at Histamine H4 receptor [1] of 3 nM. The Kb on Histamine H4 receptor [2] was 10 nM. In addition, the EC50 on Histamine H4 receptor [3] was above 10000 nM.

`CN1CCN(c2cc(NCc3ccccc3)nc(N)n2)CC1` returned a Ki on Histamine H4 receptor [1] of 20 nM. At Histamine H4 receptor [1], `CN1CCN(c2cc(N3CCCC3)nc(N)n2)CC1` yielded an inhibition constant Ki of 6 nM. The Kb on Histamine H4 receptor [2] is 2 nM. Also, on Histamine H4 receptor [3], the EC50 was above 10000 nM. Compound `CC(C)CNc1nc(N)cc(N2CCN(C)CC2)n1` yielded an inhibitory constant (Ki) on Histamine H4 receptor [1] of 15 nM. In addition, the Alpha max at Histamine H4 receptor [4] was 0.71. Further, the EC50 at Histamine H4 receptor [3] is 86 nM.

Take `CN1CCN(c2cc(N)nc(N3CCCC3)c2)CC1`: on Histamine H4 receptor [1], the affinity corresponds to a Ki of 100 nM. For the same compound, the Kb at Histamine H4 receptor [2] is 20 nM. At Histamine H4 receptor [3], the EC50 was above 10000 nM. `CN1CCN(c2cc(N)nc(NCc3ccccc3)c2)CC1` had an inhibitory constant (Ki) at Histamine H4 receptor [1] of 148 nM. This counts as sub-micromolar. Same read-out and setting: the result for `CN[C@@H]1CCN(c2cc(N)nc(NCc3ccccc3)n2)C1` reads 69 nM.

`CC(C)Nc1cc(N2CCN(C)CC2)cc(N)n1` showed an inhibition constant Ki at Histamine H4 receptor [1] of 28 nM. Moreover, the Alpha max at Histamine H4 receptor [4] was determined as 0.6. Also, at Histamine H4 receptor [3], the EC50 was determined as 533 nM. Turning to `CN[C@@H]1CCN(c2cc(N)nc(NC3CCCC3)c2)C1`, at Histamine H4 receptor [1], the Ki was 0.9 nM. On Histamine H4 receptor [3], the 50% effective concentration (EC50) was above 10000 nM.

Regarding `CN1CCN(c2cc(NCCO)nc(N)n2)CC1`, the Ki at Histamine H4 receptor [1] stood at 25 nM. On the same count and under the same terms, then `Nc1nc(N2CCCC2)cc(N2CC[C@@H](N)C2)n1`, with 64 nM. For the compound `CN1CCN(c2cc(N)nc(NC3CCCC3)c2)CC1`, at Histamine H4 receptor [1], the affinity, expressed as Ki, was 3 nM. Further, the Alpha max at Histamine H4 receptor [4] stood at 0.73. Moreover, the EC50 at Histamine H4 receptor [3] is 11 nM. `CN[C@H]1CCN(c2cc(N3CCCC3)nc(N)n2)C1` registered a Ki at Histamine H4 receptor [1] of 83 nM. The compound `CC(C)N(C)c1cc(N2CCN(C)CC2)cc(N)n1` came in with an inhibitory constant (Ki) at Histamine H4 receptor [1] of 189 nM. In turn, `CN[C@@H]1CCN(c2cc(NC3CCCC3)nc(N)n2)C1` had a Ki on Histamine H4 receptor [1] of 9 nM. Also, at Histamine H4 receptor [2], the Kb was 0.398 nM. Also, the EC50 at Histamine H4 receptor [3] is above 10000 nM. Turning to `CN[C@@H]1CCN(c2cc(N3CCCC3)nc(N)n2)C1`, at Histamine H4 receptor [1], the affinity corresponds to a Ki of 36 nM. Further, the Kb on Histamine H4 receptor [2] is 7.94 nM. For the same compound, on Histamine H4 receptor [3], the half-maximal effective concentration (EC50) was above 10000 nM. As to `CN1CCN(c2cc(N)nc(NCC(C)(C)C)c2)CC1`, the inhibition constant Ki on Histamine H4 receptor [1] is 0.3 nM.

In the case of `CC(C)CNc1cc(N2CCN(C)CC2)cc(N)n1`, on Histamine H4 receptor [1], the Ki is 2 nM. Besides, on Histamine H4 receptor [4], the Alpha max was determined as 0.51. Besides, the EC50 at Histamine H4 receptor [3] is 50 nM. With `CN1CCN(c2cc(N)nc(NCc3ccccc3)n2)CC1`, the Ki on Histamine H4 receptor [1] was 1080 nM. `CN[C@@H]1CCN(c2cc(N)nc(NCC(C)C)c2)C1` showed a Ki at Histamine H4 receptor [1] of 0.2 nM. Moreover, the Kb at Histamine H4 receptor [2] is 1.58 nM. Besides, on Histamine H4 receptor [3], the EC50 was above 10000 nM. On Histamine H4 receptor [1], `CN1CCN(c2cc(N)nc(NC3CCCC3)n2)CC1` registered an inhibition constant Ki of 10 nM. Moreover, the Alpha max on Histamine H4 receptor [4] worked out at 0.63. Besides, on Histamine H4 receptor [3], the concentration for a half-maximal effect (EC50) was determined as 16 nM.

For the compound `CN[C@@H]1CCN(c2cc(N)nc(N(C)C(C)C)n2)C1`, the Ki on Histamine H4 receptor [1] turned out to be 140 nM.

Regarding `CC(C)N(C)c1nc(N)cc(N2CCN(C)CC2)n1`, the Ki on Histamine H4 receptor [1] turned out to be 853 nM. This Ki is about 6.1-fold higher than that of the compound before. The compound `CC(C)Nc1cc(N2CCN(C)CC2)nc(N)n1` yielded an inhibitory constant (Ki) at Histamine H4 receptor [1] of 3 nM. On Histamine H4 receptor [4], the Alpha max was found to be 0.57. For the same compound, the EC50 on Histamine H4 receptor [3] came to 12 nM.

On Histamine H4 receptor [1], `CN[C@@H]1CCN(c2cc(NCc3ccccc3)nc(N)n2)C1` registered a Ki of 58 nM. For `CC(C)Nc1nc(N)cc(N2CCN(C)CC2)n1`, the affinity on Histamine H4 receptor [1] corresponds to a Ki of 162 nM. The compound `CC(C)N(C)c1cc(N2CCN(C)CC2)nc(N)n1` yielded a Ki at Histamine H4 receptor [1] of 24 nM. Besides, the half-maximal effective concentration (EC50) at Histamine H4 receptor [3] was above 10000 nM. For the compound `CN[C@@H]1CCN(c2cc(N)nc(N(C)C(C)C)c2)C1`, the affinity on Histamine H4 receptor [1], expressed as Ki, was 29 nM. That is a double-digit nanomolar value. Consider `CN[C@@H]1CCN(c2cc(N)nc(NCC(C)C)n2)C1`, for which the inhibitory constant (Ki) at Histamine H4 receptor [1] worked out at 1 nM. For the same compound, the Kb at Histamine H4 receptor [2] is 1.58 nM. Moreover, the EC50 at Histamine H4 receptor [3] is above 10000 nM. `CN1CCN(c2cc(N)nc(N3CCCC3)n2)CC1` returned a Ki on Histamine H4 receptor [1] of 132 nM. For the compound `CN[C@@H]1CCN(c2cc(N)nc(N3CCCC3)n2)C1`, affinity at Histamine H4 receptor [1] was put at a Ki of 127 nM.

On Histamine H4 receptor [1], `CN[C@@H]1CCN(c2cc(N)nc(NCc3ccccc3)c2)C1` gave an inhibitory constant (Ki) of 50 nM. For `CN1CCN(c2cc(N)nc(NCCO)n2)CC1`, the inhibitory constant (Ki) at Histamine H4 receptor [1] amounted to 1160 nM. This Ki is about 23-fold higher than that of the compound before.

Usually Ki stands for the equilibrium dissociation constant of an inhibitor or competing ligand from its target. A higher Ki goes with a looser hold on the target. In general, EC50 refers to the concentration at which the effect is half-maximal.
